According to ChEMBL document CHEMBL4513216, “Probing the Open Global Health Chemical Diversity Library for Multistage-Active Starting Points for Next-Generation Antimalarials” (ACS Infect Dis, 2020):

Assay: Toxicity liver stage against HepG2, at 10uM
Format: cell-based
Parameters: test concentration 10 uM, cell line HepG2-A16-CD81EGFP
Details: human, HepG2-A16-CD81EGFP cells; read-out: INHIBITION
In short: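 Uninfected HepG2-A16-CD81EGFP cells, 3 × 10^3 per well, 1536-well, plated on prespotted compound at 10 μM final, parasite-free screening media added to match infected plates; puromycin 10 μM positive, DMSO 0.5% negative; run in parallel with 48 h PbLuc assay at 37 °C, 5% CO2; viability by CellTiter-Glo luminescence, normalized to controls.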

| Compound | cytotoxicity at 10 µM [%] |
| --- | --- |
| COc1ccc2nc(C[C@@H]3C[C@@H](C(C)C)[C@H](CN)C=C3C)[nH]c2n1 | 3.38 |
| COCc1ccc(CN[C@H]2C[C@@H](Cc3cc(CCO)on3)C2(C)C)o1 | -1.68 |
| COc1ccc(NC(=O)C(c2ccc(OC)cc2)N2CCOCC2)cc1 (configuration not stated) | -3.39 |
| Cc1ccc(NC(=O)Cn2ncc(SCC(N)=O)c(Cl)c2=O)cc1 | -16.9 |
| CCOc1ccc(S(=O)(=O)NCCc2ccc(N(C)C)cc2)cc1F | -3.56 |
| CN1CCCC(C(=O)N2CCC(Oc3ncccn3)CC2)C1 (configuration not stated) | -5.2 |
| COc1cc(C(=O)N2CCO[C@H]3[C@H](OCC4CC4)CC[C@@H]32)ccc1F | 9.32 |
| CC(C)N1CCc2ncn(C(C)C)c2C1C(=O)NCCN1CCCC1 (configuration not stated) | 3.11 |
| CCOc1ncnc2c1CCN(S(=O)(=O)CC)CC2 | 3.79 |
| Cc1ccc(N2Cc3c(CN(C)C)nn(C)c3C2)nn1 | 2.47 |
| c1ccc(-c2nnc3sc(CCN4CCCCCC4)nn23)cc1 | 1.11 |
| Cc1cccc(NC(=O)c2nn(C3CCS(=O)(=O)C3)c3c2CCCC3)n1 (configuration not stated) | 10.5 |
| O=c1[nH]c2ccccc2c2c1CCO2 | 6.9 |
| CN1CCN(C(=O)c2ccc(Cn3cc(Br)cn3)cc2)CC1 | -3.7 |
| Cc1nn(C)c2cn(CC(=O)N3CCN(c4ccccc4)CC3)nc12 | 6.94 |
| CCN1CCCC(O)(CNCc2ccccc2F)C1 (configuration not stated) | -5.66 |
| Cc1nn(CCCNC(=O)C2CCN(S(C)(=O)=O)CC2)cc1Cl | -1.94 |
| Cn1ncc(C(=O)N2CCN(CCS(C)(=O)=O)CC2)c1Cl | 4.33 |
| Nc1nccc(C2CCN(c3cnccn3)C2)n1 (configuration not stated) | 1.43 |
| Cc1nc(NC2CCOCC2)cc(C2CCN2S(C)(=O)=O)n1 (configuration not stated) | 2.31 |
| CC(C)S(=O)(=O)N1C[C@@H](O)[C@H](N(C)Cc2ccc(F)cc2)C1 | 2.51 |
| Cc1cc(C)c2nc(C)c(C(=O)N3CCC(N4CCCC4)CC3)cc2c1 | -3.19 |
| Cc1noc(C2CCCN2C(=O)C2CCC2)n1 (configuration not stated) | -12.4 |

| Compound | cytotoxicity at 10 µM [%] |
| --- | --- |
| CNc1cncc(C2CCCN2C(=O)c2ccc3c(c2)OCCO3)n1 (configuration not stated) | -2.97 |
| Cc1cc(C(=O)NCC(F)(F)F)c2c(C3CCCN3)noc2n1 (configuration not stated) | 6 |
| CNC(=O)NCC(=O)Nc1ccccc1N1CCc2ccccc21 | 2.46 |
| CCc1ccsc1C(=O)NC(C#N)CC (configuration not stated) | 3.15 |
| O=S(=O)(Cc1nc(C2CC2)no1)c1ccccc1F | 8.11 |
| CCCOc1ccc2c(c1)OCC(C(=O)NC(C)Cn1cccn1)=C2 (configuration not stated) | 4.46 |
| Cc1cc(CSCc2ccccn2)on1 | 7.69 |
| CC(C)COc1ccccc1C(N)CC(C)C (configuration not stated) | -5.27 |
| COc1cccc(CCC(=O)Nc2c(C)nn(C)c2C)c1OC | 1.98 |
| CSc1ccccc1NC(=O)CCN1CCC(C(=O)N(C)C)CC1 | 6.47 |
| N#Cc1c(Cl)nsc1NCc1ccc(N2CCC(CO)CC2)cc1 | -4.73 |
| CC(C)(C)c1cc(NC(=O)C2COCCO2)n(-c2ccccn2)n1 (configuration not stated) | -3.49 |
| CN(c1cccc2ccccc12)S(=O)(=O)c1cc(C(=O)O)cs1 | -2.88 |
| CC(c1ccc(Cl)cc1)N1CCN(CCCS(N)(=O)=O)CC1 (configuration not stated) | -1.44 |
| Cc1ccc(S(=O)(=O)NCC(C)C#N)cc1Br (configuration not stated) | 0.727 |
| NS(=O)(=O)c1cc(C(=O)N2CCCCC2)cs1 | -0.174 |
| CN(C)C(=O)c1ccc(OC2CCOCC2)cc1 | -2 |
| CCOC1CCCN(C(=O)c2[nH]nc(C(C)C)c2Br)C1 (configuration not stated) | -6.78 |
| CCCc1noc(CNc2cc(C[S+](C)[O-])ccc2Cl)n1 (configuration not stated) | -5.18 |
| NC(=O)C1=NC2=NS(=O)(=O)c3ccccc3N2N1Cc1ccccc1Cl | -10.9 |
| COCC1CCN(CCCc2cn[nH]c2)CC1 | 11.3 |
| COC(=O)c1sccc1CN1CCN(C(=O)c2ccc(C)o2)CC1 | 2.37 |
| CN(CC(F)(F)F)C(=O)CNC(=O)N1CCC(N2CCCC2)C1 (configuration not stated) | 3.72 |

| Compound | cytotoxicity at 10 µM [%] |
| --- | --- |
| CC(C)c1ncc(Cl)c(C(=O)N2CCN(C3CCCC3)CC2)n1 | 8.69 |
| Cc1nnnn1-c1cc(NCc2cccc(C#N)c2)ccc1F | 7.09 |
| CCN(CC)c1ncc(CNCC2CCCn3ccnc32)s1 (configuration not stated) | -29.9 |
| COCC(=O)N1CCN(C(=O)CCc2ccsc2)CC1 | -17 |
| CN1CCN(Cc2ccccc2CNC(=O)c2ccc(Br)cc2F)CC1 | 4.65 |
| CCC(CC)c1cc(CNC(=O)N2CCOC(C)C2)on1 (configuration not stated) | 0.433 |
| CS(=O)(=O)NCc1ncn2c1CN(CCN1CCCC1)CCC2 | -74.9 |
| CN(Cc1ccccc1)CC1(O)CCCN(Cc2ccc(F)cc2)C1=O (configuration not stated) | -14.6 |
| Cc1cnccc1Cn1ccnc1C1CCOC1 (configuration not stated) | -2.53 |
| CC(C)[C@@H]1CN(C(=O)c2ccsc2)C[C@H]1C(=O)O | 12.8 |
| Cc1noc(C)c1CCN1CCCC1c1nc2cc(F)ccc2[nH]1 (configuration not stated) | 9.3 |
| Cc1cc(N2CCC(n3cc(CN4CCSCC4)nn3)CC2)ccn1 | -12.5 |
| COc1ccc2c(c1)OCC(CNC(=O)NC(C)(C)C)C2 (configuration not stated) | -8.54 |
| NC(=O)c1csc(N2CCN(Cc3cccc4nsnc34)CC2)n1 | 0.5 |
| O=C(CCCNCc1ccccc1)N1CCCn2cncc2C1 | -3.32 |
| O=C(O)C1(n2ccnc2)CCN(Cc2cc3ccccc3o2)CC1 | -6.34 |
| O=S1(=O)C[C@@H]2[C@H](C1)N(Cc1cc(Cl)cc(Cl)c1)CCN2CCO | 0.303 |
| O=C(O)c1ccnc(-c2ccnc(NCCc3nc4c(s3)CCC4)n2)c1 | -4.23 |
| CCC(C(=O)NC1(CN2CCOCC2)CCCC1)n1cccn1 (configuration not stated) | 4.52 |
| O=C(NCc1ccc2c(c1)OCO2)c1ccccc1C1CCNC1 (configuration not stated) | -3.6 |
| OC1(CNCCCN2CCc3ccccc32)CCNC1 (configuration not stated) | 11.5 |
| Cc1cc(N2C[C@H](NC(=O)C3(C#N)CCOCC3)[C@@H](C(C)C)C2)ccn1 | -4.1 |
| CCCC(Nc1nc(COCC)nc2c1CCNCC2)c1nccn1C (configuration not stated) | -10.3 |

| Compound | cytotoxicity at 10 µM [%] |
| --- | --- |
| Cc1ccc(OCC2CCCN(C(=O)c3csc(CN(C)C)n3)C2)cc1 (configuration not stated) | -3.16 |
| CCS(=O)(=O)CCNC(=O)[C@@]12CNC[C@@H]1CN(C1CCCC1)C2 | -20.3 |
| CC(C)(N)C(=O)N1CCCC1c1cncc(Oc2ccc(F)cc2)n1 (configuration not stated) | 1.11 |
| CCCc1nc(CN2CCCCC2Cn2cncn2)cs1 (configuration not stated) | -5.61 |
| Cc1nc2cc(O)nn2c(C)c1CCC(=O)NCCc1nccn1C | -0.84 |
| Cc1cccc(OCCN2CCN(Cc3noc(C)n3)CC2)c1 | -8.78 |
| CS(=O)(=O)NCC1CCCCN1C(=O)c1cccc(C(F)(F)F)c1 (configuration not stated) | -2.02 |
| CCCC1CCCN(C(=O)CCn2cccn2)CC1 (configuration not stated) | -9.48 |
| CCn1ccnc1CN1CCN(C(C)C(=O)N2CCCCCC2)CC1 (configuration not stated) | -7.01 |
| CS(=O)(=O)NC(=O)c1nnn(-c2cccc(F)c2)c1C1CC1 | -3.9 |
| Cc1cnn(CC2CN(Cc3nnc(C(C)C)o3)CCO2)c1 (configuration not stated) | -2.55 |
| Cc1cc(CNC(=O)Cc2c(C)nc3cc(=O)[nH]n3c2C)no1 | -7.36 |
| Cc1cc(NC(=O)N(CCO)Cc2ccsc2)no1 | -5.57 |
| O=C(CSc1ccc(Br)cc1)NS(=O)(=O)c1ccc2c(c1)OCCO2 | -5.51 |
| CCNC(c1cccnc1)c1ccc(F)cc1F (configuration not stated) | -2.34 |
| Cc1nc(C)n(CC2CCCCN2Cc2ncc(C(C)(C)C)o2)n1 (configuration not stated) | 0.299 |
| Cn1ccnc1COc1ccc(CN2CCN(CCO)CC2)cc1 | -10.2 |
| CNc1nc(CNC(=O)Nc2cccc(F)c2)cs1 | -5.45 |
| CC(C)CN(Cc1nc2c(cnn2C)c(=O)[nH]1)C(C)C | -9.96 |
| COc1ccc(CNC(=O)N2CCC(Cc3cnn(C)c3)C2)cc1C (configuration not stated) | -9.52 |
| CC(C)(C)n1cc(C(=O)N2CCN(Cc3ccsc3)CC2)cn1 | -5.79 |
| CCn1cnnc1CNC(=O)NC(C)c1cccs1 (configuration not stated) | -4.92 |
| Cc1nc(C)n(CC2CCCN2Cc2cn3c(C)cccc3n2)n1 (configuration not stated) | 2.02 |

| Compound | cytotoxicity at 10 µM [%] |
| --- | --- |
| CCc1nccn1C1CCCN(C(=O)CCCNc2ncccn2)C1 (configuration not stated) | -1.3 |
| CCOc1ncccc1NC(=O)NC1CCCN(c2ncccn2)C1 (configuration not stated) | -10.6 |
| CN1CCCC1c1cc2cccnc2n1Cc1ccc(F)cc1 (configuration not stated) | 5.44 |
| O=C(NCc1ccc(F)cc1)N1CCN(CC(O)C2CC2)CC1 (configuration not stated) | 8.88 |
| O=C(NCC1CCC2(CCNCC2)O1)C1CC1 (configuration not stated) | -5.01 |
| CCN1CCn2c(C)cnc2C12CCN(C(=O)Cc1ccccc1)CC2 | 4.59 |
| Cc1occc1C(=O)N1CCO[C@H]2[C@@H](Oc3ccccn3)CC[C@@H]21 | 2.37 |
| O=C(c1ccnnc1)N1C[C@H]2CCC[C@@]2(COCc2ccccn2)C1 | -78.7 |
| CN1CCN(Cc2cnc3n2CCN(Cc2cccs2)C3)CC1 | -3.24 |
| O=C1[C@H]2CN(Cc3ccco3)C[C@H]2CN1c1ccsc1 | -71.9 |
| Cc1noc(C)c1CN1CCC2(CC1)CC(Oc1cccnc1)C2 | 23.2 |
| CN(C)C(=O)CN1CC[C@H]2CN(C3CCOCC3)C[C@@H]2C1=O | -3.84 |
| CCOC1COC2(CCN(Cc3ccc(C)c(C)c3)CC2)C1 (configuration not stated) | -11.2 |
| COCCN1C[C@@H]2[C@@H](OC)CCN(S(=O)(=O)c3cccnc3)[C@@H]2C1 | -71.7 |
| CN1C(=O)C2(CCN(CC3CC3)CC2)c2ccccc21 | 3.16 |
| CN(Cc1cn2c(n1)CN(Cc1ccsc1)CC2)Cc1ccco1 | -78.5 |
| O=C(c1cccnc1)N1CCn2cc(CN3CCCC3)nc2C1 | -74.8 |
| Cn1ncc2c1CCCC2NCc1cc(Br)cs1 (configuration not stated) | -0.481 |
| O=C1CC2(CCN(Cc3ccncc3)C2)CN1c1ccc2c(c1)OCO2 (configuration not stated) | -74.1 |
| CN1CCN(C(=O)N2C[C@@H]3CC[C@H]2CN(Cc2ccccc2)C3)CC1 | -7.71 |
